Test results as given in ChEMBL document CHEMBL1144032, “Potent antagonists of the CCR2b receptor. Part 3: SAR of the (R)-3-aminopyrrolidine series” (Bioorg Med Chem Lett, 2008).
Activity calls are given as the source filed them. No cut-off for these calls is given here.

Experiments:
[1] = target: T1, C-C chemokine receptor type 2 (Homo sapiens, UniProt P41597); test: Displacement of [125I]MCP1 from human CCR2b in THP1 cells; type: cell-based, THP-1
Procedure, shortened: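 Radioligand competition with [125I]-MCP-1 on THP-1 cells. IC50 taken from dose-response curves built from duplicate points; where SD is given, value is mean of at least three independent experiments.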
Target sequence in this assay (P41597 whole entry): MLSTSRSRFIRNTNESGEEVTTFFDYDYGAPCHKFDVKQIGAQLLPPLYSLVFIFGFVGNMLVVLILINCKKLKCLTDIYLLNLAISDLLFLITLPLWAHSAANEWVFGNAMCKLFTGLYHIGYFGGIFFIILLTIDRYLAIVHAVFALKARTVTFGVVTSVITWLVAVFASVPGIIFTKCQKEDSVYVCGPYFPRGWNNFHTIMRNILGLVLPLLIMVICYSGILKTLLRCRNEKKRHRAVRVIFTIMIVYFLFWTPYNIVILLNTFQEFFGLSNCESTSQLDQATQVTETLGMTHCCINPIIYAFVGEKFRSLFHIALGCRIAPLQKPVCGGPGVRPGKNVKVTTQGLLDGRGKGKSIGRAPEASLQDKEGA

[2] = target: T1, C-C chemokine receptor type 2; test: Antagonist activity at human CCR2 in THP1 cells assessed as inhibition of MCP1-induced calcium flux; type: functional, cell-based, THP-1
Procedure, shortened: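 THP-1 cells grown in HBSS loading buffer with 1% FBS and 20 mM HEPES, spun down, then loaded 30 min with Fluo-3 AM (2 million cells/mL, 4 µM dye, 20 mM HEPES, 0.1% BSA, 5 mM probenecid). Washed three times into HEPES/NaCl/glucose buffer with 2.5 mM probenecid, 1.25 mM CaCl2 and 0.1% BSA; 150,000 cells/well. Compound added 3 min before 10^-7 M human MCP-1; intracellular Ca2+ read by FLIPR.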
Target sequence in this assay (P41597 whole entry): as above

[3] = target: T1, C-C chemokine receptor type 2; test: Antagonist activity at human CCR2 in THP1 cells assessed as inhibition of calcium flux in absence of MCP1; type: functional, cell-based; settings: THP-1
Target sequence in this assay (P41597 whole entry, looked up): as the sequence (P41597 whole entry) above

[4] = target: T2, C-C chemokine receptor type 1 (Homo sapiens) (UniProt P32246); test: Displacement of [125I]MIP-1alpha from human CCR1 in THP cells at 1 uM
T2 sequence (whole entry): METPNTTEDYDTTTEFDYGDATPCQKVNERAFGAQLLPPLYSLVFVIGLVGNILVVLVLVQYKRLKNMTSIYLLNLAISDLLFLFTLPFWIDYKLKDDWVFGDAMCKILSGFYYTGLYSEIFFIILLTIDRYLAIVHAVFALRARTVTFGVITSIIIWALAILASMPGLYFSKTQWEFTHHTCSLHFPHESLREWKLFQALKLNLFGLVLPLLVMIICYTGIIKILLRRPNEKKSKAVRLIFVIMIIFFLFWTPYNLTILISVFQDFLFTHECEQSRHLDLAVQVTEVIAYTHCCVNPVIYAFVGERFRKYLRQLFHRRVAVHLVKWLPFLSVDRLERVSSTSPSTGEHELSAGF

[5] = target: T1, C-C chemokine receptor type 2; test: Displacement of [125I]MCP1 from human CCR2b in HEK293 cells; type: cell-based
Procedure, shortened: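 Competition for [125I]-MCP-1 binding on HEK293 cells transfected with human CCR2b receptor.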
Target sequence in this assay (P41597 whole entry): as the sequence (P41597 whole entry) above

[6] = target: T3, C-C chemokine receptor type 1 (Homo sapiens, UniProt P32246); test: Displacement of [125I]MIP-1alpha from human CCR1 in THP cells
T3 sequence (P32246 whole entry): T2 sequence (whole entry)

SMILES | IC50 [1] | other results
Cc1ccc(CN2CC[C@@H](NC(=O)CNC(=O)c3cc(C(F)(F)F)ccc3N)C2)cc1N | 0.0061 µM | –
O=C(CNC(=O)c1cccc(C(F)(F)F)c1)N[C@@H]1CCN(Cc2ccc(Br)cc2)C1 | 0.166 µM | –
O=C(CNC(=O)c1cccc(C(F)(F)F)c1)N[C@@H]1CCN(Cc2cccc(Cl)c2)C1 | > 5 µM | –
Nc1cc(CN2CC[C@@H](NC(=O)CNC(=O)c3cc(C(F)(F)F)ccc3N)C2)ccc1Cl | 0.0041 µM | –
Nc1ccc([N+](=O)[O-])cc1C(=O)NCC(=O)N[C@@H]1CCN(Cc2ccc(Cl)cc2)C1 | 0.208 µM | –
O=C(CNC(=O)c1cccc(C(F)(F)F)c1)N[C@@H]1CCN(Cc2ccccc2)C1 | 0.69 µM | –
COc1cccc(CN2CC[C@@H](NC(=O)CNC(=O)c3cccc(C(F)(F)F)c3)C2)c1 | 3.17 µM | –
O=C(CNC(=O)c1cccc(C(F)(F)F)c1)N[C@@H]1CCN(Cc2ccccc2-c2ccc3ccccc3c2)C1 | 0.759 µM | –
O=C(CNC(=O)c1cccc(OC(F)(F)F)c1)N[C@@H]1CCN(Cc2ccc(Cl)cc2)C1 | 0.489 µM | –
COc1ccc(CN2CC[C@@H](NC(=O)CNC(=O)c3cc(C(F)(F)F)ccc3N)C2)cc1N | 0.0053 µM | –
CSc1ccc(CN2CC[C@@H](NC(=O)CNC(=O)c3cccc(C(F)(F)F)c3)C2)cc1 | 0.204 µM | –
O=C(CNC(=O)c1cccc(C(F)(F)F)c1)N[C@@H]1CCN(Cc2ccc(Cl)cc2Cl)C1 | 0.3 µM | –
Nc1ccc(I)cc1C(=O)NCC(=O)N[C@@H]1CCN(Cc2ccc(Cl)cc2)C1 | 0.308 µM | –
COc1cc(CN2CC[C@@H](NC(=O)CNC(=O)c3cccc(C(F)(F)F)c3)C2)ccc1O | 0.153 µM | –
Nc1cc(CN2CC[C@@H](NC(=O)CNC(=O)c3cc(C(F)(F)F)ccc3N)C2)ccc1O | 0.014 µM | –
Nc1ccc(Br)cc1C(=O)NCC(=O)N[C@@H]1CCN(Cc2ccc(Cl)cc2)C1 | 0.643 µM | –
COc1cc(CN2CC[C@@H](NC(=O)CNC(=O)c3cc(C(F)(F)F)ccc3N)C2)ccc1O | 0.039 µM | –
Nc1cccc(C(=O)NCC(=O)N[C@@H]2CCN(Cc3ccc(Cl)cc3)C2)c1 | > 10 µM | –
O=C(CNC(=O)c1cccc(C(F)(F)F)c1)N[C@@H]1CCN(Cc2ccc([N+](=O)[O-])cc2)C1 | 1.55 µM | –
O=C(CNC(=O)c1ccccc1Cl)N[C@@H]1CCN(Cc2ccc(Cl)cc2)C1 | > 10 µM | –
O=C(CNC(=O)c1ccccc1)N[C@@H]1CCN(Cc2ccc(Cl)cc2)C1 | > 10 µM | –
Cc1ccc(CN2CC[C@@H](NC(=O)CNC(=O)c3cc(C(F)(F)F)ccc3N)C2)cc1 | 0.02 µM | –
O=C(CNC(=O)c1ccc(C(F)(F)F)cc1)N[C@@H]1CCN(Cc2ccc(Cl)cc2)C1 | > 5 µM | –
N#Cc1ccc(CN2CC[C@@H](NC(=O)CNC(=O)c3cccc(C(F)(F)F)c3)C2)cc1 | 2.65 µM | –
O=C(CNC(=O)c1cccc(Br)c1)N[C@@H]1CCN(Cc2ccc(Cl)cc2)C1 | 0.785 µM | –
O=C(CNC(=O)c1cccc(F)c1)N[C@@H]1CCN(Cc2ccc(Cl)cc2)C1 | 4.33 µM | –
Cc1cccc(CN2CC[C@@H](NC(=O)CNC(=O)c3cccc(C(F)(F)F)c3)C2)c1 | 3.1 µM | –

The next lines start with results.

IC50 [1] | SMILES | other results
> 10 µM | Nc1ccccc1C(=O)NCC(=O)N[C@@H]1CCN(Cc2ccc(Cl)cc2)C1 | –
0.0032 µM | Cc1ccc(CN2CC[C@@H](NC(=O)CNC(=O)c3cc(C(F)(F)F)ccc3N)C2)c(C)c1 | IC50 [2]: 0.0075 µM; Activity [3]: inactive
0.63 µM | O=C(CNC(=O)c1cccc(C(F)(F)F)c1)N[C@@H]1CCN(Cc2ccccc2Cl)C1 | –
0.96 µM | Cc1ccccc1CN1CC[C@@H](NC(=O)CNC(=O)c2cccc(C(F)(F)F)c2)C1 | –
0.61 µM | O=C(CNC(=O)c1cccc(C(F)(F)F)c1)N[C@@H]1CCN(Cc2ccc(OC(F)(F)F)cc2)C1 | –
1.36 µM | COc1ccccc1CN1CC[C@@H](NC(=O)CNC(=O)c2cccc(C(F)(F)F)c2)C1 | –
0.116 µM | Cc1ccc(CN2CC[C@@H](NC(=O)CNC(=O)c3cccc(C(F)(F)F)c3)C2)cc1 | IC50 [2]: 0.064 µM; Activity [3]: inactive
> 10 µM | N#Cc1cccc(C(=O)NCC(=O)N[C@@H]2CCN(Cc3ccc(Cl)cc3)C2)c1 | –
> 10 µM | COc1cccc(C(=O)NCC(=O)N[C@@H]2CCN(Cc3ccc(Cl)cc3)C2)c1 | –
> 10 µM | O=C(CNC(=O)c1ccccc1C(F)(F)F)N[C@@H]1CCN(Cc2ccc(Cl)cc2)C1 | –
0.226 µM | O=C(CNC(=O)c1cccc(C(F)(F)F)c1)N[C@@H]1CCN(Cc2ccc(O)cc2)C1 | IC50 [2]: 0.365 µM; Activity [3]: inactive
0.059 µM | CCc1ccc(CN2CC[C@@H](NC(=O)CNC(=O)c3cccc(C(F)(F)F)c3)C2)cc1 | –
0.305 µM | CC(=O)Nc1ccc(CN2CC[C@@H](NC(=O)CNC(=O)c3cccc(C(F)(F)F)c3)C2)cc1 | –
2.38 µM | Cc1cccc(C(=O)NCC(=O)N[C@@H]2CCN(Cc3ccc(Cl)cc3)C2)c1 | –
0.026 µM | Nc1ccc(C(F)(F)F)cc1C(=O)NCC(=O)N[C@@H]1CCN(Cc2ccc(Cl)cc2)C1 | inhibition [4]: 25%; IC50 [5]: 0.045 µM; IC50 [2]: 0.0231 µM; IC50 [6]: > 1 µM; Activity [3]: inactive
10 µM | Cc1ccc(C(=O)NCC(=O)N[C@@H]2CCN(Cc3ccc(Cl)cc3)C2)cc1 | –

IC50 [1] | SMILES | other results
> 5 µM | O=C(CNC(=O)c1ccc(Cl)cc1)N[C@@H]1CCN(Cc2ccc(Cl)cc2)C1 | –
0.114 µM | COc1ccc(CN2CC[C@@H](NC(=O)CNC(=O)c3cccc(C(F)(F)F)c3)C2)cc1 | –
0.96 µM | O=C(CNC(=O)c1cccc(C(F)(F)F)c1)N[C@@H]1CCN(Cc2ccc(F)cc2)C1 | –
0.832 µM | O=C(CNC(=O)c1cccc([N+](=O)[O-])c1)N[C@@H]1CCN(Cc2ccc(Cl)cc2)C1 | –
0.121 µM | C=Cc1ccc(CN2CC[C@@H](NC(=O)CNC(=O)c3cccc(C(F)(F)F)c3)C2)cc1 | –
0.042 µM | Nc1ccc(C(F)(F)F)cc1C(=O)NCC(=O)N[C@@H]1CCN(Cc2ccc(O)cc2)C1 | –
0.011 µM | CCc1ccc(CN2CC[C@@H](NC(=O)CNC(=O)c3cc(C(F)(F)F)ccc3N)C2)cc1 | IC50 [2]: 0.0053 µM; Activity [3]: inactive
0.019 µM | C=Cc1ccc(CN2CC[C@@H](NC(=O)CNC(=O)c3cc(C(F)(F)F)ccc3N)C2)cc1 | –
0.053 µM | COc1ccc(CN2CC[C@@H](NC(=O)CNC(=O)c3cc(C(F)(F)F)ccc3N)C2)cc1O | –
0.73 µM | Nc1ccc(Cl)cc1C(=O)NCC(=O)N[C@@H]1CCN(Cc2ccc(Cl)cc2)C1 | –
0.088 µM | Nc1ccc(OC(F)(F)F)cc1C(=O)NCC(=O)N[C@@H]1CCN(Cc2ccc(Cl)cc2)C1 | –
0.02 µM | COc1ccc(CN2CC[C@@H](NC(=O)CNC(=O)c3cc(C(F)(F)F)ccc3N)C2)cc1 | –
2.4 µM | O=C(CNC(=O)c1cccc(Cl)c1)N[C@@H]1CCN(Cc2ccc(Cl)cc2)C1 | –
0.096 µM | Nc1ccc(C(F)(F)F)cc1C(=O)NCC(=O)N[C@@H]1CCN(Cc2ccc(Cl)cc2Cl)C1 | –
> 10 µM | Cc1ccccc1C(=O)NCC(=O)N[C@@H]1CCN(Cc2ccc(Cl)cc2)C1 | –
